Measured values: ChEMBL document CHEMBL1132441, “Further studies on oxygenated tryptamines with LSD-like activity incorporating a chiral pyrrolidine moiety into the side chain” (J Med Chem, 1999)
Where “and” joins values, the source holds several entries; their conditions need not be identical. Identical values can stand only once.

Columns and labels:
[1] = tested on: Rattus norvegicus; assay: Substitution tests were carried out for the compound in DOI- trained rats dosed with 0.12 mg/kg drug and the binding data was reported; type: functional
[2] = tested on: Rattus norvegicus; assay: Percentage of rats selecting the drug liver at dose of 0.33 mg/kg; type: functional
Method in brief: (§1)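 Male Sprague–Dawley rats were trained in a two-lever FR50 food-reinforced task to discriminate LSD (0.08 mg/kg) or DOI (0.4 mg/kg) from saline. Test drugs were given i.p. in 0.9% saline 30 min before the session. The lever first pressed 50 times was scored as selected, and the result is the percentage of rats selecting the drug lever.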

[3] = tested on: Rattus norvegicus; assay: Substitution tests were carried out for the compound in LSD- trained rats dosed with 0.06 mg/kg drug and the binding data was reported; type: functional
[4] = tested on: Rattus norvegicus; assay: Percentage of rats selecting the drug liver at dose of 0.08 mg/kg; type: functional; method in brief: as §1
[5] = tested on: Rattus norvegicus; assay: Percentage of rats selecting the drug liver at dose of 0.65 mg/kg; type: functional; method in brief: as §1
[6] = tested on: Rattus norvegicus; assay: Substitution tests were carried out for the compound in DOI- trained rats dosed with 0.50 uM/kg drug and the binding data was reported; type: functional
Method in brief: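 Rats trained on DOI (0.4 mg/kg i.p.) versus saline under an FR50 two-lever food schedule received the test drug i.p. in saline 30 min before testing. Quantal scoring used the lever first reaching 50 presses to give %SDL. ED50 and 95% CI were obtained by the Litchfield–Wilcoxon log-probit method when a dose reached ≥80% SDL.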

[7] = tested on: Rattus norvegicus; assay: Percentage of rats selecting the drug liver at dose of 0.16 mg/kg; type: functional
Method in brief: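 Male Sprague–Dawley rats (200-220 g) were trained in a two-lever FR 50 food-reinforced task to discriminate LSD (0.08 mg/kg) or DOI (0.4 mg/kg) from saline. Drugs were given i.p. in 0.9% saline 30 min before the session. Scoring was quantal: the lever first reaching 50 presses counted as selected, and %SDL is the percentage of rats choosing the drug lever.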

[8] = tested on: Rattus norvegicus; assay: Substitution tests were carried out for the compound in LSD- trained rats dosed with 0.25 uM/kg drug and the binding data was reported; type: functional
Method in brief: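 Rats trained on LSD (0.08 mg/kg i.p.) versus saline under an FR50 two-lever food schedule received the test drug i.p. in 0.9% saline 30 min before the session. The lever first given 50 presses was scored as selected, giving %SDL. ED50 (95% CI) came from Litchfield–Wilcoxon log-probit analysis, and none was calculated where ≥50% of rats were disrupted.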

[9] = target: 5-hydroxytryptamine receptor 2A (Rattus norvegicus, UniProt P14842); assay: Compound was tested for binding affinity using [3H]MDL-100,907 at 5-hydroxytryptamine 2A receptor sites in rat cortical homogenate.
Method in brief: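 Membranes (200-400 µg protein) from rat frontal cortex homogenate were incubated with 0.2 nM [3H]MDL100907 and competing drug for 15 min at 37 °C. The buffer was Tris-HCl pH 7.4 with EDTA, pargyline, CaCl2 and ascorbate. Bound and free ligand were separated by GF/C filtration and read by scintillation counting. Nonspecific binding was taken with 10 µM cinanserin. […] values come from at least three experiments, each in triplicate.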

[10] = target: 5-hydroxytryptamine receptor 2A (Rattus norvegicus) (UniProt P14842); assay: Compound was tested for binding affinity at 5-hydroxytryptamine 2A receptor sites in rat cortical homogenate using [125I]-2,5-Dimethoxy -4-iodoamphetamine (DOI).
Method in brief: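 Rat frontal cortex membranes were washed in 50 mM Tris-HCl pH 7.4 and preincubated at 37 °C in buffer with EDTA, pargyline, CaCl2 and ascorbate. They were incubated with [125I]DOI and test drug for 15 min at 37 °C, then filtered, and the filters were gamma-counted. Cinanserin (10 µM) defined nonspecific binding. Values come from at least three experiments, each in triplicate.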

[11] = tested on: Rattus norvegicus; assay: Percentage of rats selecting the drug liver at dose of 1.36 mg/kg; type: functional; method in brief: as §1
[12] = tested on: Rattus norvegicus; assay: Percentage of rats selecting the drug liver at dose of 0.68 mg/kg; type: functional; method in brief: as §1
[13] = tested on: Rattus norvegicus; assay: Percentage of rats selecting the drug liver at dose of 0.12 mg/kg; type: functional; method in brief: as §1
[14] = tested on: Rattus norvegicus; assay: Percentage of rats selecting the drug liver at dose of 0.06 mg/kg; type: functional; method in brief: as §1
[15] = tested on: Rattus norvegicus; assay: Percentage of rats selecting the drug liver at dose of 0.03 mg/kg; type: functional; method in brief: as §1
[16] = tested on: Rattus norvegicus; assay: Percentage of rats selecting the drug liver at dose of 0.23 mg/kg; type: functional; method in brief: as §1
[17] = tested on: Rattus norvegicus; assay: Percentage of rats selecting the drug liver at dose of 0.01 mg/kg; type: functional; method in brief: as §1
[18] = tested on: Rattus norvegicus; assay: Percentage of rats selecting the drug liver at dose of 0.02 mg/kg; type: functional; method in brief: as §1
[19] = tested on: Rattus norvegicus; assay: Substitution tests were carried out for the compound in LSD- trained rats dosed with 0.046 uM/kg drug and the binding data was reported; type: functional
[20] = tested on: Rattus norvegicus; assay: Percentage of rats selecting the drug liver at dose of 0.04 mg/kg; type: functional; method in brief: as §1
[21] = tested on: Rattus norvegicus; assay: Substitution tests were carried out for the compound in LSD- trained rats dosed with 0.02 mg/kg drug and the binding data was reported; type: functional
[22] = tested on: Rattus norvegicus; assay: Percentage of rats selecting the drug liver at dose of 0.2 mg/kg; type: functional; method in brief: as §1
[23] = tested on: Rattus norvegicus; assay: Percentage of rats selecting the drug liver at dose of 0.4 mg/kg; type: functional; method in brief: as §1
[24] = tested on: Rattus norvegicus; assay: Percentage of rats selecting the drug liver at dose of 0.1 mg/kg; type: functional; method in brief: as §1

5-hydroxytryptamine receptor 2A, sequence (P14842 whole entry): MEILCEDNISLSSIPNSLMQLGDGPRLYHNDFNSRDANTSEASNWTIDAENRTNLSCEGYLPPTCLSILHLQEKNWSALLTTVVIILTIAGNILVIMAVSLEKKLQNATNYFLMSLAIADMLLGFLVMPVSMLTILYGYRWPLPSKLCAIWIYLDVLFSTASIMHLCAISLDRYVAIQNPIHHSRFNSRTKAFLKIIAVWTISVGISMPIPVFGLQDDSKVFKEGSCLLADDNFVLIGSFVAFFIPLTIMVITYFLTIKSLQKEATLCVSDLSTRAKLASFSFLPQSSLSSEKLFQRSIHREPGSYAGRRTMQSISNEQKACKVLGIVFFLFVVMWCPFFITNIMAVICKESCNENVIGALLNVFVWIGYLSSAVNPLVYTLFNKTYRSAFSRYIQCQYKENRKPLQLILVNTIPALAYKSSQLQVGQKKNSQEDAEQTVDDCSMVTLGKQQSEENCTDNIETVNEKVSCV
5-hydroxytryptamine receptor 2A (Rattus norvegicus), sequence (P14842 whole entry): as above

`COc1ccc2[nH]cc(C[C@H]3CCCN3C)c2c1` was tested, and the ED50 [1] was 0.11 µmol/kg, the SDL [2] was 82% and 88% and the ED50 [3] was 0.14 µmol/kg. For the same compound, the SDL ([4]; 0.08 mg/kg) was 20% and 43%, the SDL [5] was 100% and the ED50 [6] was 0.32 µmol/kg. The SDL [7] was 63%, the ED50 [8] was 0.44 µmol/kg and the Ki [9] was 400 nM. For the same compound, the K0.5 [10] was 9.5 nM.
`CN1CCC[C@H]1Cc1c[nH]c2cc(O)ccc12` gave a Ki [9] of 4700 nM and a K0.5 [10] of 290 nM.
In the case of `COc1ccc2[nH]cc(C3CCN(C)C3)c2c1` (stereo not given), the SDL [11] is reported as 50%, the SDL [12] is reported as 33% and 14% and the Ki [9] is reported as 1300 nM. For the same compound, the K0.5 [10] was 150 nM.
`CN(C)CCc1c[nH]c2cccc(O)c12` [PSILOCIN] gave a Ki [9] of 390 nM and a K0.5 [10] of 6 nM.
Work on `COc1ccc2[nH]cc(CCN(C)C)c2c1` [MEBUFOTENIN] yielded a Ki [9] of 1600 nM and a K0.5 [10] of 21 nM.
For `CN1CCC[C@@H]1Cc1c[nH]c2cc(O)ccc12`, the ED50 [1] was 0.11 µmol/kg, the SDL [13] was 64% and 43% and the ED50 [3] was 0.06 µmol/kg. For the same compound, the SDL [14] was 40% and 14%, the ED50 [6] was 0.47 µmol/kg and the ED50 [8] was 0.25 µmol/kg. For the same compound, the Ki [9] was 210 nM, the SDL [15] was 30% and the K0.5 [10] was 13 nM. For the same compound, the SDL [16] was 100%.
`CCN(CC)C(=O)[C@@H]1C=C2c3cccc4[nH]cc(c34)C[C@H]2N(C)C1` [LYSERGIDE] showed an SDL [17] of 46%, an SDL [18] of 78% and an ED50 [19] of 0.026 µmol/kg. For the same compound, the SDL [20] was 81%, the SDL [4] was 100% and the ED50 [21] was 0.012 µmol/kg.
Work on `COc1cc(CC(C)N)c(OC)cc1I` (stereo not given) yielded an SDL [22] of 89%, an ED50 [19] of 0.28 µmol/kg and an SDL [23] of 100%. For the same compound, the SDL [24] was 56% and the ED50 [21] was 0.12 µmol/kg.
Compound `CN1CCC(c2c[nH]c3cccc(O)c23)C1` (stereo not given) has a Ki [9] of 440 nM and a K0.5 [10] of 82 nM.
Work on `COc1ccc2[nH]cc(C[C@@H]3CCCN3C)c2c1` yielded a Ki [9] of over 9400 nM and a K0.5 [10] of 64 nM.
